We go through eleven compounds from PubChem BioAssay.

Experiment [1] can be described thus: reduced viability of SK-BR-3 breast cancer cells – cell-based, 24 h, human, pilot screen (AID 572;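 active = viability at or below 10% of carrier control in both of two separate runs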;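 also: compound exposure lasted between 18 and 24 h rather than exactly 24 h; 100% = carrier-treated control wells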). The conditions noted are these: SK-BR-3 viability, CellTiter-Glo luminescence, at 10 µM, stronger effect = lower value. For orientation: ATP-based viability assays read luminescence as a measure of living cells.
Experiment [2] is described as follows: HUVEC growth inhibition – cell-based, human, primary screen (AID 575;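 active = viability at or below 30% in both replicate assays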;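 also: 100% = median of untreated cell wells with 0.1% DMSO on each plate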). To be noted: HUVEC proliferation, CellTiter-Glo luminescence, 72 h; at 10 µM; stronger effect = lower value. The gist of the method: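 Material: primary human umbilical vein endothelial cells / Schedule: 72 h exposure, 37 °C, 5% CO2, 30 min RT equilibration / Signal: ATP-based CellTiter-Glo luminescent read / Read-out basis: percent of median DMSO-control luminescence / Control set: 32 DMSO-only cell-control wells (high), 32 MePR drug-control wells (low) per plate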

Experiment [3] is described as follows: H69AR cell proliferation blockers – human, duplicate replicates, primary screen (AID 580;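 active = viability at or under a set limit in both replicates, limit being median viability minus 3 SD, cut at about 48% in these data, passing the limit was not always enough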;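 also: 100% = mean luminescence of untreated wells and 0% = no signal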). The conditions noted are these: H69AR lung tumor cells viability, ATP luminescence, 72 h; at 10 µM; stronger effect = lower value.
A short description of experiment [4]: MRP1 drug-resistance reversers in H69AR cells – cell-based, doxorubicin co-treatment, pilot screen (AID 601;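 active = viability loss from added drug above about 55%, and viability with drug at most 40%, in both replicates, limit read from the data, passing the limit was not always enough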). The conditions noted are these: CellTiter-Glo, 72 h, at 10 µM; for differential viability (reversal): stronger effect = higher value.
Experiment [5] is described as follows: yeast transport mutant growth inhibition pilot in 384-well plates, post-Golgi transport modulator project (AID 636; in the data active = inhibition above about 31%). The conditions noted are these: absorbance 615 nm, about 18 h, stronger effect = higher value.
Experiment [6] in a line: growth suppression of yeast trafficking mutant, preliminary HTS, modulators of trafficking downstream of Golgi apparatus project, 1536-format plate, OD 615 nm (AID 637). The conditions noted are these: yeast transport mutant growth, absorbance 615 nm, 18 h; stronger effect = higher value.
[7] abbreviates: H69AR cells + 2 uM doxorubicin, measured here: viability with 2 uM doxorubicin, stronger effect = lower value.
The mark [8] stands for this setting: H69AR cells, compound alone cytotoxicity.

Activity calls are given as the source filed them. Rule as the data show it, unless noted: active = inhibition above about 30%; inactive = the rest.

A word on the viability: it is a read-out of living cells in per cent, often relative to untreated cells. For orientation: inhibition means the drop in the measured response relative to a control, in per cent. For the compound `CC1=NN(c2ccccc2)C(=O)C1`, the viability in experiment [1] was 96% (inactive); in experiment [2] it was 74.6% (inactive); in experiment [3], 94.5% (inactive); in experiment [4] (setting [7]) it was 105%; in experiment [4] (setting [8]), 94.5%. In experiment [4] (H69AR cells + 2 uM doxorubicin), the differential viability (reversal) was -10.1% (inactive). The inhibition in experiment [5] is 1.95% (inactive); in experiment [6] it was 0.67% (inactive).
With `Cc1ccc(Cn2c(SCC(N)=O)nc3c2c(=O)n(C)c(=O)n3C)cc1`, the viability in experiment [1] was 106% (inactive); in experiment [2] it was 86.9% (inactive); in experiment [3], 86.4% (inactive); in experiment [4] (setting [7]), 82.9%; in experiment [4] (setting [8]) it was 86.4%. The differential viability (reversal) in experiment [4] (H69AR cells + 2 uM doxorubicin) was 3.46% (inactive). Further, the inhibition was -2.4% (inactive) in experiment [5] and -6.55% (inactive) in experiment [6].
In the case of `Cc1cc(Cl)c(S(=O)(=O)Nc2ccc3c(c2)OCCO3)cc1OCC(N)=O`, the viability was 78% (inactive) in experiment [1]; 107% (inactive) in experiment [2]; 97.2% (inactive) in experiment [3]; 85.5% in experiment [4] (setting [7]); 97.2% in experiment [4] (setting [8]). Further, the differential viability (reversal) in experiment [4] (H69AR cells + 2 uM doxorubicin) is 11.7% (inactive). Moreover, the inhibition in experiment [5] was 0.27% (inactive); in experiment [6], 4.84% (inactive).
Consider `COc1cccc(-c2nnc(NC(=O)Cc3cccs3)s2)c1`, for which the viability in experiment [1] is 88% (inactive); in experiment [2], 84.8% (inactive); in experiment [3] it was 82.6% (inactive); in experiment [4] (setting [7]) it was 96.8%; in experiment [4] (setting [8]) it was 82.6%. In experiment [4] (H69AR cells + 2 uM doxorubicin), the differential viability (reversal) is -14.2% (inactive). Also, the inhibition in experiment [5] was -5.34% (inactive); in experiment [6], 5.16% (inactive).
Turning to `COc1ccc2c3c(c(=O)oc2c1OCC(N)=O)CCCC3`, the viability in experiment [1] was 117% (inactive); in experiment [2], 117% (inactive); in experiment [3] it was 97.6% (inactive); in experiment [4] (setting [7]) it was 81.3%; in experiment [4] (setting [8]), 97.6%. Besides, in experiment [4] (H69AR cells + 2 uM doxorubicin), the differential viability (reversal) was 16.2% (inactive). Further, the inhibition in experiment [5] was -5.48% (inactive); in experiment [6], -2.55% (inactive).
For `c1ccc(-c2nc3ccccc3nc2-c2ccccn2)nc1`, the viability in experiment [1] was 89% (inactive); in experiment [2] it was 107% (inactive); in experiment [3], 89.5% (inactive); in experiment [4] (setting [7]) it was 99.1%; in experiment [4] (setting [8]), 89.5%. In experiment [4] (H69AR cells + 2 uM doxorubicin), the differential viability (reversal) is -9.55% (inactive). Also, the values for the inhibition in experiment [5] and in experiment [6] were -1.17% (inactive) and 0.98% (inactive), respectively.
On to `CC(=O)N=c1sc(S(N)(=O)=O)nn1C`, for which the viability in experiment [1] is 84% (inactive); in experiment [2] it was 77.6% (inactive); in experiment [3], 93.9% (inactive); in experiment [4] (setting [7]), 72.8%; in experiment [4] (setting [8]) it was 93.9%. For the same compound, in experiment [4] (H69AR cells + 2 uM doxorubicin), the differential viability (reversal) was 21.1% (inactive). Also, the inhibition was 0.39% (inactive) in experiment [5] and 3.17% (inactive) in experiment [6].
As to `Cc1csc(NC(=O)Nc2cccc(Cl)c2)n1`, the viability in experiment [1] is 102% (inactive); in experiment [2], 75% (inactive); in experiment [3], 98.6% (inactive); in experiment [4] (setting [7]) it was 90%; in experiment [4] (setting [8]), 98.6%. In experiment [4] (H69AR cells + 2 uM doxorubicin), the differential viability (reversal) is 8.58% (inactive). Besides, the inhibition in experiment [5] is -3.73% (inactive); in experiment [6], -1.09% (inactive).
Regarding `Cc1ccc(Cn2ccc(NC(=O)c3cc(-c4cccs4)on3)n2)cc1`, the viability is 96% (inactive) in experiment [1]; 48.7% (inactive) in experiment [2]; 82.9% (inactive) in experiment [3]; 82.8% in experiment [4] (setting [7]); 82.9% in experiment [4] (setting [8]). Further, the differential viability (reversal) in experiment [4] (H69AR cells + 2 uM doxorubicin) was 0.115% (inactive). For the same compound, the inhibition in experiment [5] was -2.6% (inactive); in experiment [6] it was -2.46% (inactive).
Regarding `Cc1ccc2[nH]c(=O)c(-c3noc(-c4ccncc4)n3)cc2c1`, the viability in experiment [1] was 104% (inactive); in experiment [2], 113% (inactive); in experiment [3] it was 98.7% (inactive); in experiment [4] (setting [7]) it was 94%; in experiment [4] (setting [8]), 98.7%. Besides, the differential viability (reversal) in experiment [4] (H69AR cells + 2 uM doxorubicin) is 4.67% (inactive). Moreover, the inhibition is -8.11% (inactive) in experiment [5] and 6.18% (inactive) in experiment [6].
On to `Cc1noc(NS(=O)(=O)c2ccc(N)cc2)c1C`, for which the viability in experiment [1] is 97% (inactive); in experiment [2] it was 91% (inactive); in experiment [3], 105% (inactive); in experiment [4] (setting [7]), 89.1%; in experiment [4] (setting [8]), 105%. The differential viability (reversal) in experiment [4] (H69AR cells + 2 uM doxorubicin) was 15.7% (inactive). Also, the inhibition was 2.34% (inactive) in experiment [5] and -1.5% (inactive) in experiment [6].
